TLR9-MyD88 inh = inhibitors of human TLR9-MyD88 binding; CHO BLA complementation TLR9-MyD88, CCF4 FRET ratio; Q9NR96+Q99836; 340,000 tested, 0.21% active; inhibition, % at 4.98 µM;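 active means inhibition above the mean over all tested compounds plus 3 SD, cut at about 21% in these data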;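 further: 0% = DMSO only wells and 100% = clavulanate BLA inhibitor control wells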
MT1-MMP act inh = inhibitors of human MT1-MMP activation. P50281. GFP/RFP ratio change, % at 20 µM. HT1080 RFP-PRO-GFP cells, GFP/RFP ratio fluorescence, overnight; percent of plate control window, DMSO zero. 360,000 tested, 0.061% active;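 active means GFP/RFP ratio change of at least 30% with cell ATP level not reduced by more than half and red fluorescence within 50% of control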
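Assay system: HT1080 cells carrying an RFP-PRO-GFP reporter | Dosing: Single dose of 20 µM compound, 1% DMSO final | Incubation: Cells overnight before dosing, compound overnight, 37 °C, 5% CO2 | Evaluation: GFP/RFP fluorescence ratio | Control set: DMSO and RFP-L50D-GFP cell wells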
NOD2 RIPK2 PPI = blocks binding of human NOD2 to RIPK2. O43353. CHO BLA complementation NOD2-RIPK2, CCF4 ratio. inhibition, % at 4.98 µM. 360,000 tested, 0.38% active. AID 624267; in the data active means inhibition above about 21%;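 further: 0% = vehicle only and 100% = reference blocker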
SKN-1 inh = C. elegans SKN-1 inhibition | AID 624304 | inhibition, % at 21.8 µM | 360,000 tested, 0.49% active | C. elegans VP596 Pgst-4::GFP/RFP ratio, acrylamide-induced, 24 h;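 active means interference check ratio from 0.5 to 1.5 plus GFP to RFP signal ratio inhibition reaching or exceeding a fixed threshold, cut at about 30% in these data, passing the limit was not always enough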
TLR4 MyD88 comp = blocks binding of human TLR4 to MyD88; AID 861; HeLa CL3-4 TLR4/MyD88 BLA complementation, FRET ratio; O00206+Q99836; inhibition, % at 8.4 µM; 200,000 tested, 0.18% active; in the data active means inhibition above about 25%;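 further: 0% = vehicle and 100% = reference inhibitor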
* marks the source's active call; other numbers are inactive results; · = not tested or not shown. Only some compounds are listed: those with a hit (about 0.99% of all), similar ones and a draw of the others.

SMILES | TLR9-MyD88 inh | MT1-MMP act inh | NOD2 RIPK2 PPI | SKN-1 inh | TLR4 MyD88 comp
Cn1/c(=N/N=C/c2ccc(N3CCOCC3)cc2)sc2ccccc21 | -3 | 2 | -3 | -14 | -4
CCOC(=O)C1=C(O)c2ccccc2C(=O)/C1=C\c1ccc(C)cc1 | -4 | 9 | 11 | 48* | 5
O=C(CN1CCCC1)Nc1sc2c(c1C(=O)Nc1ccc(Br)cc1)CCC2 | -2 | -4 | -6 | 38* | ·
Brc1cccc(OCCSc2ncccn2)c1 | · | -3 | -3 | 50* | -3
COc1ccc(NC(=O)Cn2c(-c3ccccc3)cn(-c3ccc(C)cc3)c2=O)cc1 | 12 | -1 | -3 | -12 | 7
O=C(Nc1nc(SCc2ccc(F)cc2)ns1)c1ccco1 | -6 | -3 | 1 | 54* | 8
COc1ccc(C(=O)Nc2nc(-c3cccs3)cs2)cc1 | 8 | -8 | -9 | 46* | -2
OC(c1ccccc1)(c1nc(-c2cccc(C(F)(F)F)c2)cs1)C(F)(F)F (stereo not drawn) | · | 1 | 3 | 14 | ·
[O-]/[N+](=C\c1ccco1)c1ccc(Cl)cc1 | -5 | -2 | -4 | 36* | ·
Cc1cc(-c2nnn(CCCOC(C)(C)C)c2C)ccc1-c1cn(CCCOC(C)(C)C)nn1 | -3 | -5 | -9 | 37* | ·
Brc1ccc(-c2nc(-c3cccnc3)no2)o1 | 5 | -6 | -3 | 52* | 2
O=C(Nc1csc(Cl)c1)c1ccccc1 | · | -1 | -13 | 42* | ·
C#CCOCCOCCOCCNc1nc(N2CCN(C(=O)CCCCCCCCCCNC(=O)Cn3cc(CCCCCN)nn3)CC2)nc(N2CCN(C(=O)CCCCCCCCCCNC(=O)[C@H]([C@@H](C)CC)n3cc(CCCCN=C(N)N)nn3)CC2)n1 | 40* | 26 | 35* | 14 | ·
CCOC(=O)c1sc(=S)n(C)c1NC(=O)c1ccccc1C | 6 | 3 | -3 | 0 | -1
O=C(NCC1CCCCC1)C1CCCN(C(=O)NC2CCCCC2)C1 (stereo not drawn) | 2 | 9 | -6 | -10 | 5
O=S(=O)(NCCN1CCOCC1)c1cccs1 | 6 | -2 | 1 | 6 | -2
CCc1nnc(NC(=O)CC(C)c2ccccc2)s1 (stereo not drawn) | -3 | -8 | 1 | 36* | ·
CC(=O)Nc1ccc(S(=O)(=O)N(C)CC(=O)N/N=C/c2cccs2)cc1 | -3 | 0 | 1 | -4 | ·
Nc1ncc(Br)cc1S(=O)(=O)NCCc1ccccc1 | -4 | -2 | 0 | 0 | ·
O=C(CSc1nc2cc(Cl)ccc2o1)NCCc1ccccc1 | -13 | 1 | 1 | 0 | 8
Cc1cc2cc(CNC(=O)c3ccc(S(=O)(=O)N(C)C)cc3)ccc2n1C | -9 | 32 | -4 | 45* | -14
Cc1cc(NC(=O)C2CCN(C(=O)c3ccco3)CC2)ccc1Br | -3 | 2 | 4 | 8 | ·
CC1CCN(S(=O)(=O)c2cccc(C(=O)NNC(=O)c3ccco3)c2)CC1 | 6 | 1 | 0 | -13 | ·
CN(C(=O)COC(=O)C1c2ccccc2Oc2ccccc21)C1CCS(=O)(=O)C1 (stereo not drawn) | 3 | 4 | -9 | 48* | 11
Cn1c(N=Nc2ccccc2)nc2ccccc21 | 3 | 2 | -4 | 40* | 16
SMILES | TLR9-MyD88 inh | MT1-MMP act inh | NOD2 RIPK2 PPI | SKN-1 inh | TLR4 MyD88 comp
CC(=O)O[C@@H]1[C@H](Oc2c(O)c(C)c3c4c2[C@H](C)CC[C@H]4[C@H](C)C[C@@H]3C=C(C)C)O[C@@H](C)[C@@H](O)[C@H]1O | · | 6 | -24 | 5 | ·
CC(C)n1c(SCC(=O)N2CCN(C)CC2)nc2c1c(=O)n(C)c(=O)n2C | -2 | -2 | -11 | 3 | ·
N#C/C(=C\c1cn(Cc2ccccc2)c2ccccc12)C(=O)NCc1ccco1 | -5 | 0 | -2 | 2 | 2
N#Cc1cncc(C#Cc2ccccc2)c1 | 1 | -4 | -7 | 61* | ·
CC(=O)Nc1ccc(S(=O)(=O)N(C)CC(=O)NNC(=O)c2cccs2)cc1 | -3 | -3 | -9 | 42* | ·
COc1ccc(Nc2nc(-c3ccc(OC)cc3)cs2)cc1 | -1 | 1 | 5 | 7 | 3
[O-]C1=N/[N+](=C/c2ccccc2Cl)CC1 | 3 | 7 | 7 | 35* | -9
Cc1cc(C(=O)N/N=C/c2ccc(-c3ccc([N+](=O)[O-])cc3C)o2)n[nH]1 | -2 | -5 | 4 | -4 | ·
Cc1snc2sc(C(=O)c3ccc(Br)cc3)c(N)c12 | 1 | -16 | 5 | -11 | 19
O=C(Nc1ccc(Cl)c(Cl)c1)c1ccccc1 | -6 | 0 | -5 | 43* | ·
C(=N/n1c2ccccc2c2ccccc21)/c1ccco1 | 1 | 21 | -16 | 51* | -4
C=CCCN(Cc1ccccc1)S(=O)(=O)c1cc(Br)ccc1Br | -5 | 0 | -2 | 5 | ·
CN(C1=NS(=O)(=O)N=C(N(C)c2ccccc2)O1)c1ccccc1 | -2 | 0 | -4 | 5 | ·
c1ccc(N=Nc2ccc3cccccc2-3)cc1 | -3 | 6 | -1 | 45* | ·
COc1cc(/C=N/N2CCN(Cc3ccccc3)CC2)cc(OC)c1OC(C)=O | 9 | -1 | 17 | 6 | ·
Cc1nnc(NC(=O)CCC(=O)N2CCN(S(=O)(=O)c3cc([N+](=O)[O-])ccc3C)CC2)s1 | -4 | -2 | 4 | -4 | ·
c1ccc(OCc2nc(-c3cccs3)no2)cc1 | -8 | 5 | 2 | 40* | -3
N#Cc1c(N)oc(-c2ccc3c(c2)OCO3)c1-c1ccc2c(c1)OCO2 | -5 | -14 | -9 | 43* | -22
CCN(CC)c1ccc(C2NC(=O)c3ccccc3N2)cc1 (stereo not drawn) | -4 | 4 | -9 | 37* | ·
FCCCOc1ccc(/C=N/OCc2c(Cl)cccc2Cl)cc1 | -2 | -1 | -2 | -22 | 8
O=C(C[C@H]1C[C@H](C(=O)N2CCOCC2)[C@@]2(CCC3CCCC3)c3[nH]c4cc(-c5ccco5)ccc4c3CCN2C1=O)NCCC1=CCCCC1 | -1 | -10 | 1 | 6 | ·
CCN(CC)CCn1c(=S)[nH]c2cc(C(=O)NCc3ccccc3Cl)ccc2c1=O | -7 | 2 | -7 | 2 | ·
N/C(=N\OC(=O)CSc1ccccc1)c1ccc([N+](=O)[O-])cc1 | 14 | 1 | 6 | 54* | 7
N#C/C(=C\c1ccco1)c1nc2ccccc2s1 | -6 | -4 | 1 | 88* | 0
C#CCOCCOCCOCCNc1nc(N2CCN(C(=O)CCCCCCCCCCNC(=O)Cn3cc(C[C@@H](C)O)nn3)CC2)nc(N2CCN(C(=O)CCCCCCCCCCNC(=O)[C@H](CCCN=C(N)N)n3cc(C[C@@H](C)CC)nn3)CC2)n1 | 19 | 9 | 24* | -11 | ·
SMILES | TLR9-MyD88 inh | MT1-MMP act inh | NOD2 RIPK2 PPI | SKN-1 inh | TLR4 MyD88 comp
O=C(CCN1C(=O)c2ccc([N+](=O)[O-])cc2C1=O)Nc1ccccc1C(=O)O | -5 | 8 | -7 | -3 | ·
c1ccc(Cn2nnc3c(NCCN4CCOCC4)ncnc32)cc1 | -4 | 2 | 1 | 44* | -12
CC1CCC(C(C)C)C(OC(=O)C[n+]2cccc(C(N)=O)c2)C1 (stereo not drawn) | 6 | -15 | -16 | 38* | -8
Cc1nc(NC(=O)C2CC3CCCC(C2)C3=O)sc1C (stereo not drawn) | 6 | 1 | -14 | 33* | -6
Cc1ccc(/C=C2/SC(=Nc3ccc(F)cc3)NC2=O)s1 | 9 | -35 | -7 | 40* | ·
CC(C)(C)c1ccc(C(=O)NC(=S)N2CCCCCC2)cc1 | -5 | 4 | -21 | 1 | ·

From PubChem
